Results: ChEMBL document CHEMBL1123449, “9,11-Epoxy-9-homo-14-oxaprosta-5-enoic acid derivatives. Novel inhibitors of fatty acid cyclooxygenase” (J Med Chem, 1986)

Columns and labels:
[1] = species: Homo sapiens; assay: In vitro inhibition of arachidonic acid induced platelet aggregation of human platelet-rich plasma; assay type: functional; details: read-out: I50
How it was run: (§1)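 Aggregation of human platelet-rich plasma triggered with arachidonic acid at 800 μM. The method follows an earlier report, and the value is given as I50.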

[2] = species: Homo sapiens; assay: In vitro ability to inhibit adenosine diphosphate induced platelet aggregation (ADPIPA) of human platelet-rich plasma (PRP); assay type: functional; details: read-out: I50
[3] = species: Homo sapiens; assay: In vitro ability to inhibit arachidonic acid induced platelet aggregation (AAIPA) of human platelet-rich plasma (PRP); assay type: functional; how it was run: as §1
[4] = species: Homo sapiens; assay: In vitro ability to cause dose dependent inhibition of arachidonic acid (AA) conversion to PGE-2; assay type: functional; details: read-out: I50
How it was run: (§2)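 Compound incubated with platelet lysate at several concentrations. Read-out is inhibition of arachidonic acid conversion to TXA2, measured as TXB2 production, and to PGE2. The value is given as I50.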

[5] = species: Homo sapiens; assay: In vitro ability to cause dose dependent inhibition of arachidonic acid (AA) conversion to thromboxane A2 (TXA2 ); assay type: functional; details: read-out: I50; how it was run: as §2
[6] = species: Homo sapiens; assay: In vitro ability to inhibit adenosine diphosphate induced platelet aggregation (ADPIPA) of human platelet-rich plasma (PRP), and I50 value was reported from single determination.; assay type: functional, organism-based; details: read-out: I50

Row | IC50 ([1]; Homo sapiens, Plasma) [µM] | SMILES | other results
1 | 4 | COc1ccc2c(c1)c(CC(=O)O)c(C)n2C(=O)c1ccc(Cl)cc1 [INDOMETHACIN] | –
2 | 105 | CCCCCOCCC1C2CCC(O2)C1C/C=C\CCCC(=O)O (stereo not drawn) | –
3 | 165 | O=C(O)CCC/C=C\CC1C2CCC(O2)C1COCC1CCCCC1 (stereo not drawn) | –
4 | – | CCCCCCOC[C@@H]1C2CCC(O2)[C@@H]1C/C=C\CCCC(=O)O (stereo in doubt; 10) | IC50 [1]: 10 µM
5 | 6 | C=CCOCC1C2CCC(O2)C1C/C=C\CCCC(=O)O (stereo not drawn) | –
6 | – | CCCCCC(C)OCC1C2CCC(O2)C1C/C=C\CCCC(=O)O (stereo in doubt; form 2) | IC50 [1]: 3.2 µM
7 | – | CCCCCCOC[C@@H]1C2CCC(O2)[C@H]1C/C=C\CCCC(=O)O (stereo in doubt; 11) | IC50 [1]: 18 µM
8 | 22 | COCC1C2CCC(O2)C1C/C=C\CCCC(=O)O (stereo not drawn) | –
9 | 26 | O=C(O)CCC/C=C\CC1C2CCC(O2)C1COCCCc1ccccc1 (stereo not drawn) | –
10 | 340 | CCCCCCCO[C@@H]1C2CCC(O2)[C@@H]1C/C=C\CCCC(=O)O (stereo partly drawn) | –
11 | – | CCCCC[C@H](O)/C=C/[C@@H]1C2CCC(O2)[C@@H]1C/C=C\CCCC(=O)O (stereo partly drawn) | IC50 [2]: 300 µM
12 | 14 | CCCCCCOC(C)C1C2CCC(O2)C1CC=CCCCC(=O)O (stereo not drawn) | –
13 | 0.5 | CC/C=C/CCOCC1C2CCC(O2)C1C/C=C\CCCC(=O)O (stereo not drawn) | –
14 | 0.3 | CCC/C=C/COCC1C2CCC(O2)C1C/C=C\CCCC(=O)O (stereo not drawn) | –
15 | – | CCCCCC(C)OCC1C2CCC(O2)C1C/C=C\CCCC(=O)O (stereo in doubt; form 1) | IC50 [1]: 23 µM
16 | – | CCCCCCOC[C@@H]1C2CCC(O2)[C@H]1C/C=C\CCCC(=O)O (stereo in doubt; 9) | IC50 [1]: 25 µM
17 | 3.3 | CCC/C=C\COCC1C2CCC(O2)C1C/C=C\CCCC(=O)O (stereo not drawn) | –
18 | – | CCCC[C@@H](O)/C=C/C1C2CCC(O2)C1C/C=C\CCCC(=O)O (stereo partly drawn) | AC50 [3]: 2.5 µM
19 | 32 | CCCCCCCCOCC1C2CCC(O2)C1C/C=C\CCCC(=O)O (stereo not drawn) | –
20 | 0.2 | CCCC#CCOCC1C2CCC(O2)C1C/C=C\CCCC(=O)O (stereo not drawn) | –
21 | 7.4 | CCCCC(C)COCC1C2CCC(O2)C1C/C=C\CCCC(=O)O (stereo not drawn) | –
22 | > 1000 | O=C(O)CCCCC1CC2C3CCC(O3)C2CO1 (stereo not drawn) | –
23 | 0.2 | CCCCCCOCC1C2CCC(O2)C1CCCCCCC(=O)O (stereo not drawn) | –
24 | 120 | CCCCCCCO[C@H]1C2CCC(O2)[C@@H]1C/C=C\CCCC(=O)O (stereo partly drawn) | –
25 | – | CCCCCCOC[C@@H]1C2CCC(O2)[C@@H]1C/C=C\CCCC(=O)O (single isomer, unassigned; (-)) | IC50 [1]: 38.5 µM
26 | – | CCCCCCOC[C@@H]1C2CCC(O2)[C@H]1C/C=C\CCCC(=O)O (stereo in doubt; 1) | IC50 [1]: 0.5 µM; IC50 [2]: > 1000 µM; IC50 ([4]; Homo sapiens): 3.8 µM; IC50 [4]: 6.3 µM; IC50 [5]: 6.3 µM
27 | 185 | CC(=O)Oc1ccccc1C(=O)O [ASPIRIN] | –
28 | 0.3 | CCCCC[C@H](O)/C=C/[C@H]1C2CCC(O2)[C@@H]1C/C=C\CCCC(=O)O (stereo partly drawn) | IC50 [6]: 1.6 µM
